UCH37 inh: blocks the human deubiquitinase UCH37; 0.33% of 330,000 active; inhibition, % (test concentration not listed); AID 588478; purified proteasome/UCH37, Ub-AMC cleavage fluorescence; Q9Y5K5;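 active = mean inhibition over replicate wells above about 20%, limit read from the data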;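 note: 0% = compound-free wells with enzyme and 100% = wells lacking proteasome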
Target sequence (Q9Y5K5 whole entry, looked up): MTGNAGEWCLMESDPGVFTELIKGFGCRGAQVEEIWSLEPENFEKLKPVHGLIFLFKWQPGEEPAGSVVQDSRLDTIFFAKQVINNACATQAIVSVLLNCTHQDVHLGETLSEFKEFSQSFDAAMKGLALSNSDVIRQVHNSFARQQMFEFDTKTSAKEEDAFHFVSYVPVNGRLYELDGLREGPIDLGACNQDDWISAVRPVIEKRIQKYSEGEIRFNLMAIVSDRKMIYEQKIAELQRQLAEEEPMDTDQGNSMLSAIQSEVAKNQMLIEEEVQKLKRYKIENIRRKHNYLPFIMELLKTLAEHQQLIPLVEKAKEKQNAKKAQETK
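Material: human UCH37 enzyme supplied as purified proteasome complex. Measure: % inhibition of Ub-AMC cleavage fluorescence. Medium: pH 7.4 Tris-HCl (50 mM) with ovalbumin, ATP-MgCl2, DTT. Times: 30 min preincubation with enzyme, 25 min cleavage at room temperature. Detection: AMC fluorescence intensity at 355/460 nm.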
MEKK3 PB1 HTS: modulators (inhibitors or enhancers) of MEK5 binding to human MEKK3 PB1 domain; AID 1529; bead-based flow cytometry, Alexa488-MEK5 binding to MEKK3; actives lie on both sides; 0 = blocked by unlabeled MEK5, 100 = vehicle; binding response (% of control), % at 10 µM; 1.4% of 290,000 active; Q99759;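 active = binding response more than 3 SD above or below the average of its plate-row segment, actives on both sides; inconclusive = wells at one plate position flagged as instrument error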;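 note: Alexa488 bead fluorescence after subtracting the streptavidin-only scavenger bead signal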
MEKK2 WT-MEK5: raises or lowers MEK5 binding to wildtype human MEKK2 PB1 domain; bead flow cytometry, Alexa488-MEK5 binding to MEKK2 WT; actives lie on both sides; binding response (% of control), % at 10 µM; 1.1% of 290,000 active; in the data active = binding response below about 67% or above about 130%; inconclusive = no clear call, values can overlap the other calls; inactive = in between
Rce1 inhib: yeast Ras-converting enzyme inhibition | 0.27% of 290,000 active | Q03530 | calls only | yeast membranes, quenched prenylated peptide cleavage fluorescence;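 active = fall in fluorescence gain of 50% or more versus controls, with final raw signal at or below 3038400; inconclusive = same 50% fall but final raw signal above 3038400; inactive = fall in fluorescence gain under 50%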;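 note: plate controls were neutral control wells for no effect and wells lacking membranes for full effect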
Target sequence (Q03530 whole entry, looked up): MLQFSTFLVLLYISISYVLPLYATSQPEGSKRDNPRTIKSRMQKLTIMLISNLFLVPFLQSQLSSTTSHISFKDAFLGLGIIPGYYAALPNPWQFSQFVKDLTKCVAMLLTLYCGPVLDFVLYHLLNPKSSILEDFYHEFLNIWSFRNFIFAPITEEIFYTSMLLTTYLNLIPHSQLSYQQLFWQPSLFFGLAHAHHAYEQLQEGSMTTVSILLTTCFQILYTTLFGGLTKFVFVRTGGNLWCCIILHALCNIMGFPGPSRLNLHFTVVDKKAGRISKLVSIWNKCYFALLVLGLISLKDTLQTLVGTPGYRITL
MEKK2 mut-MEK5: signal of MEK5 binding to mutant human MEKK2 PB1 domain; percent response, % at 10 µM; bead flow cytometry, Alexa488-MEK5 binding to MEKK2 mutant; 0.35% of 290,000 active; in the data active = percent response above about 24%, passing the limit was not always enough
T cell modulator: T cell immune modulation candidate. 2C CD8+ T cell-vesicle binding, flow cytometry; active compounds read low. response (vesicle binding), % at 7 µM. 0.068% of 330,000 active;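 active = response, share of CD8 T cells binding vesicles, and their 90th percentile fluorescence all below set limits, cut at about 80% in these data, passing the limit was not always enough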;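 note: values below 100% mean blocked vesicle binding to the CD8+ T cells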
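material = purified 2C TCR transgenic mouse naive CD8+ T cells | controls = Unloaded micro-vesicles (low), QL9 vesicles with 0.7% DMSO (high) | detection = cytometric PE anti-B7-1 and Alexa647 anti-CD8 signals after 1% paraformaldehyde fixation | incubation = binding step 1.5 h, 37 °C, antibody labelling 20 min, ice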
MEKK2wt confirm: raises or lowers MEK5 binding to wildtype human MEKK2, retest. 2.4% of 5,900 active. bead flow cytometry, Alexa488-MEK5 binding to MEKK2 WT; actives lie on both sides. binding response (% of control), % at 10 µM. shares compounds with MEKK3 PB1 HTS; in the data active = binding response below about 16% or above about 210%; inactive = in between
MEKK2mut confirm: signal of MEK5 binding to mutant human MEKK2, retest; shares compounds with MEKK3 PB1 HTS; AID 1893; bead flow cytometry, Alexa488-MEK5 binding to MEKK2 mutant; 2% of 5,900 active; percent response, % at 10 µM; in the data active = percent response mostly above about 71%, no sharp cut-off; inactive = mostly below about 38%;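 note: higher means compound restores mutant binding toward wildtype level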
MEKK3 confirm: MEKK3-MEK5 PB1 inhibition, single concentration confirmation; 1.8% of 5,900 active; AID 1894; shares compounds with MEKK3 PB1 HTS; binding response (% of control), % at 10 µM; bead flow cytometry, Alexa488-MEK5 binding to MEKK3; active compounds read low;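 active = binding response below 72% of control, or above a set upper limit, though filed actives all read lower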;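 note: 100% = DMSO only wells and 0% = binding blocked by excess unlabeled MEK5; lower values mean stronger disruption of MEK5 binding to MEKK3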
* hit, by the source's call; i = inactive; ? = inconclusive; . = not tested or not shown; [ ] = another dose, or the depositor's remark. In the library only some 2.5% were active in any assay of this set; here they are far more common.

SMILES | UCH37 inh | MEKK3 PB1 HTS | MEKK2 WT-MEK5 | Rce1 inhib | MEKK2 mut-MEK5 | T cell modulator | MEKK2wt confirm | MEKK2mut confirm | MEKK3 confirm
C=C(C)C1CC=C(C)C(=NNC(=O)COc2ccccc2C)C1 (stereo not drawn) | 1 | . | . | . | . | . | . | . | .
CCCN1C(=O)/C(=C/C=C2\N(CC)c3ccccc3C2(C)C)SC1=S | 9 | 68*[inhibitor] | 134 | . | 151* | 454 | 71 | -14 | 90
C1CCCCCC(NCCN2CCNCC2)CCCCC1 | 5 | 105 | 158* | i | 22 | 565 | 142 | 19 | 100
O=C(NNc1ccc(C2CCCCC2)cc1)C(O)(c1ccccc1)c1cccs1 (stereo not drawn) | 4 | 105 | 94 | i | 0 | 577 | . | . | .
COc1ccc(C=NNC(=O)CCn2cnc3ccccc32)cc1 | 5 | . | . | . | . | . | . | . | .
Cn1ncc2c(Nc3ccc4ccccc4c3)ncnc21 | -3 | 14*[inhibitor] | 19*[inhibitor] | i | -29 | 917 | 102 | -3 | 100
COc1ccccc1-c1nnc(-c2ccc(C)cc2)o1 | 1 | . | . | i | . | 194 | . | . | .
COc1ccc2nc(-n3c(O)c(C4=c5ccccc5=NC4=O)[nH]c3=S)sc2c1 | 10 | 93 | 96 | i | 8 | 360 | . | . | .
Cc1cc(C)cc(NS(=O)(=O)c2ccc(NC(=S)Nc3ccccc3)cc2)c1 | 4 | 102 | 130 | i | 1 | 358 | . | . | .
Brc1ccc(-c2csc(N=CN3CCOCC3)n2)cc1 | -2 | . | . | . | . | . | . | . | .
C=CCOc1ccc(C=NN2C(=O)C(CC(=O)Nc3ccc(F)cc3F)SC2=NC)cc1 (stereo not drawn) | 6 | . | . | . | . | . | . | . | .
O=C(O)COc1ccccc1C=NNC(=O)CSc1nc2ccccc2s1 | 7 | . | . | . | . | . | . | . | .
O=C(NCC1CCCO1)c1csc2c1CCCCC2 (stereo not drawn) | 0 | 0.0*[inhibitor] | -4.0*[inhibitor] | i | -39 | 501 | 107 | 9 | 106
COc1ccc(SC[C@H](Cc2ccccc2)N2CC[C@@H](NC(=O)OCc3ccccc3)CCC2=O)cc1 | -1 | . | . | . | . | 286 | . | . | .
Cc1cccc(NC(=O)CN2C(=O)S/C(=C\c3ccc(O)c([N+](=O)[O-])c3)C2=O)c1 | 16 | 103 | 100 | i | 0 | 390 | . | . | .
C[n+]1c2n(c3ccccc31)N=C(c1ccc(-c3ccccc3)cc1)CS2 | 12 | 112 | 159* | i | 6 | 236 | 120 | -22 | 89
CCn1cc(C=C2C(=O)c3ccccc3C2=O)c2ccccc21 | 5 | 68 | 33*[inhibitor] | i | -4 | . | 39 | -26 | 84
Clc1cccc(Cl)c1CON=Cc1cccs1 | 3 | . | . | . | . | . | . | . | .
COc1ccc2c(c1)C(=NN1C(=O)c3ccccc3C1=O)C(=O)N2 | 2 | . | . | . | . | . | . | . | .
O=C(CN1C(=O)CSCC1=O)Nc1ccc2c(c1)OCO2 | 2 | 136* | 103 | . | 0 | 209 | 100 | 2 | 104
CC(=NN(c1ccccc1)c1ccccc1)c1ccco1 | -1 | . | . | . | . | . | . | . | .
CCOC(=O)c1c(C)n(C)c2ccc(OC)c(NC(=O)CN3CCC(C(=O)OCC)CC3)c12 | 4 | 47*[inhibitor] | 55 | i | -37 | i | 102 | 6 | 102
NCCCCCCNS(=O)(=O)c1cccc2c(Cl)cccc12 | 0 | 116 | 140* | i | 10 | 214 | 112 | 2 | 98
CCCN(CCC)CC(O)Cn1cc(/C=C/C(=O)c2ccccc2)c2ccccc21 (stereo not drawn) | -1 | 88 | 154* | i | 21 | . | 150 | 21 | 99
COC(=O)c1c(NC(=O)CN2CCN(C(=O)c3ccco3)CC2)c2c(C)cccc2n1C | 5 | 122* | 120 | i | 18 | 216 | 95 | -3 | 101
SMILES | UCH37 inh | MEKK3 PB1 HTS | MEKK2 WT-MEK5 | Rce1 inhib | MEKK2 mut-MEK5 | T cell modulator | MEKK2wt confirm | MEKK2mut confirm | MEKK3 confirm
COc1cc(C=NNC(=O)COc2c(C)cc([N+](=O)[O-])cc2C)ccc1OC(=O)c1ccccc1 | 1 | . | . | . | . | . | . | . | .
COc1cccc(C(=O)ON=C2CCS(=O)(=O)c3sccc32)c1 | 4 | . | . | . | . | . | . | . | .
C=CCN1C(=O)/C(=C\C=C2\N(C)c3ccccc3C2(C)C)SC1=S | -3 | 75*[inhibitor] | . | i | 7 | 770 | 46 | -29 | 75
Fc1cccc(Cl)c1Cn1nnc2c(NCc3ccncc3)ncnc21 | 3 | 104 | 82 | i | 63* | 207 | 104 | -4 | 95
COC(=O)c1ccc(N2Cc3ccccc3/C2=N\C(=O)Nc2ccccc2)cc1 | . | 137* | 104 | i | 0 | 250 | 101 | 6 | 105
Cc1ccc2cc(C)c3nnc(SCC(=O)c4cccs4)n3c2c1C | 5 | 121 | 102 | i | 4 | 338 | . | . | .
Cc1ccc(CN2C3CCCC2CC(NC(=O)c2ccc(C)cc2)C3)cc1 (stereo not drawn) | 2 | 144* | 200* | i | 52* | 340 | 116 | 18 | 101
CN(N=Cc1ccncc1)C1=NS(=O)(=O)c2ccccc21 | 3 | . | . | . | . | . | . | . | .
CC1(C)CC(O)C(C(O)c2cccc([N+](=O)[O-])c2)C(C)(C)N1 (stereo not drawn) | 7 | 148* | 111 | i | 1 | 420 | 99 | 5 | 103
COc1cccc(CNS(=O)(=O)c2ccc(S(=O)(=O)N3CCCC3)cc2)c1 | -1 | 112 | 601* | i | 454* | 288 | 102 | 1 | 104
CC(=NNC(=O)c1cccc([N+](=O)[O-])c1)c1cccnc1 | 0 | . | . | . | . | . | . | . | .
O=C(CN1C(=O)/C(=C/c2cccc(Br)c2)SC1=S)N1CCCC1 | 4 | 153* | 112 | i | 1 | 223 | 100 | 0 | 97
O=C(O)c1ccc(C=NNC(=O)c2ccc3c(c2)OCCO3)cc1 | 8 | . | . | . | . | . | . | . | .
O=C(Nc1cccc([N+](=O)[O-])c1)c1ccncc1 | 5 | 141* | 101 | i | -1 | 695 | 98 | -5 | 100
CCC(=O)Nc1ccc(C(=O)NN=Cc2cccnc2)cc1 | 4 | . | . | . | . | . | . | . | .
COc1ccc(-c2cc(C(F)(F)F)n3nc(C(=O)NCc4ccco4)c(Cl)c3n2)cc1 | -26 | 107 | 30*[inhibitor] | i | 2 | 786 | 111 | 14 | 109
O=C(O)c1cccc(NN=Cc2ccc(F)c(F)c2)c1 | 7 | . | . | . | . | . | . | . | .
CC(=NNC(=O)c1c(Cl)cnn1C)c1ccc(NC(=O)c2ccncc2)cc1 | -54 | . | . | . | . | . | . | . | .
Cc1ccccc1-n1nc(-c2cccnc2)cc1C(=O)NN=Cc1ccncc1 | -1 | . | . | . | . | . | . | . | .
C#CCOCCOCCOCCNc1nc(N2CCN(C(=O)[C@H]([C@@H](C)CC)n3cc([C@@H](N)CO)nn3)CC2)nc(N2CCN(C(=O)[C@H](Cc3ccc(O)cc3)n3cc([C@@H](N)C(C)CC)nn3)CC2)n1 (stereo partly drawn) | 4 | 106 | 111 | i | 11 | . | . | . | .

From PubChem BioAssay
